Consider twelve molecules from ChEMBL document CHEMBL2311421, “Synthesis, crystal structure and antidiabetic activity of substituted (E)-3-(Benzo [d]thiazol-2-ylamino) phenylprop-2-en-1-one” (Eur J Med Chem, 2013).

pIC50: −log10 of the molar value.

A short description of test [1]: Inhibition of Swiss mouse liver glucosidase. The conditions noted are these: for pIC50: read-out: IC50. In a few lines: (§1)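 Enzyme source: tissue homogenates of pancreas, liver or small intestine from 12 h-starved 10-week-old male Swiss mice (20 g), made 1:10 w/v in ice-cold 10 mM phosphate buffer with 6 mM NaCl plus protease inhibitors. Spun at 10,000 rpm for 10 min; supernatant diluted to A280 0.4. Assayed as for amylase. IC50 from mean of n = 3.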

Test [2] is described as follows: Inhibition of Swiss mouse intestinal glucosidase. To be noted: for pIC50: read-out: IC50. A digest of the protocol:
as §1

The nature of test [3]: Inhibition of Swiss mouse pancreatic glucosidase. In a few lines:
as §1

The target of test [4] is T1, Pancreatic alpha-amylase (Sus scrofa, UniProt P00690).
T1 sequence (P00690 whole entry): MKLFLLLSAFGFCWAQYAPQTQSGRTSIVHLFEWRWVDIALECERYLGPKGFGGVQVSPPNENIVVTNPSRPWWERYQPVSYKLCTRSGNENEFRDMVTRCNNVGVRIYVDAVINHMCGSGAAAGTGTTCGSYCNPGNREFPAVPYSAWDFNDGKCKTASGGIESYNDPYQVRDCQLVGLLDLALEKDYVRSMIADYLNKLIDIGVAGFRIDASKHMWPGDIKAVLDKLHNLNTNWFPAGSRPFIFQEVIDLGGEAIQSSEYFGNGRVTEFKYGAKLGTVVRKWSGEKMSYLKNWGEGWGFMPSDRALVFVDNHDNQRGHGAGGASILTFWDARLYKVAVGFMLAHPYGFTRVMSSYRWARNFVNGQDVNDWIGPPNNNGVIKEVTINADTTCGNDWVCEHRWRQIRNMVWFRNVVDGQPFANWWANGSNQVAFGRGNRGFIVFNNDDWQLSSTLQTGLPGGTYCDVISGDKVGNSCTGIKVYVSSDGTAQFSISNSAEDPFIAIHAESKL
The test can be described thus: Inhibition of pig pancreatic alpha-amylase by Bernfeld method.

As usually defined, the pIC50 is the IC50 on a negative log10 scale, so that one unit is a factor of ten. Turning to `CCOc1ccc2nc(N/C(=C\C(=O)c3ccc(C)cc3)SC)sc2c1`, the pIC50 in test [1] is 4.62; in test [2] it was 4.63; in test [3], 4.70; in test [4], 4.72.

On to `CCOc1ccc2nc(N/C(=C\C(=O)c3ccc(Br)cc3)SC)sc2c1`, for which the negative-log IC50 (pIC50) in test [1] was 4.80; in test [2] it was 4.50; in test [3] it was 4.68; in test [4] it was 4.80.

With `CS/C(=C/C(=O)c1ccc(Br)cc1)Nc1nc2ccccc2s1`, the pIC50 in test [1] is 4.81; in test [2], 4.34; in test [3], 4.66; in test [4], 4.75.

Consider `CCOc1ccc2nc(N/C(=C\C(=O)c3ccccc3)SC)sc2c1`, for which the IC50 result in test [1] and in test [2] was “Not Active” each time. In addition, the pIC50 in test [3] is 4.74; in test [4], 4.79.

For the molecule `CS/C(=C/C(=O)c1ccc(Br)cc1)Nc1nc2cc(C)c(C)cc2s1`, the pIC50 in test [1] is 4.78; in test [2] it was 4.59; in test [3], 4.61; in test [4], 4.77.

Regarding `CS/C(=C/C(=O)c1ccc(Cl)cc1)Nc1nc2ccccc2s1`, the pIC50 in test [1] was 4.82; in test [2], 4.35; in test [3], 4.49; in test [4] it was 4.69.

As for `CCOc1ccc2nc(N/C(=C\C(=O)c3ccc(Cl)cc3)SC)sc2c1`, the pIC50 in test [1] is 4.76; in test [2] it was 4.83; in test [3] it was 4.58; in test [4], 4.75.

Regarding `CS/C(=C/C(=O)c1ccc(F)cc1)Nc1nc2ccccc2s1`, the pIC50 in test [1] was 4.66; in test [2], 4.49; in test [3], 4.47; in test [4], 4.70.

As for `CCOc1ccc2nc(N/C(=C\C(=O)c3ccc(F)cc3)SC)sc2c1`, the pIC50 in test [1] is 4.62; in test [2] it was 4.31; in test [3], 4.63; in test [4] it was 4.74.

In the case of `CCOc1ccc2nc(N/C(=C\C(=O)c3ccc(OC)cc3)SC)sc2c1`, the pIC50 is 4.67 in test [1], 4.53 in test [2], 4.64 in test [3] and 4.73 in test [4].

For `CS/C(=C/C(=O)c1ccc(C)cc1)Nc1nc2ccccc2s1`, the pIC50 in test [1] was 4.65; in test [2], 4.52; in test [3], 4.57; in test [4], 4.69.

`C[C@H]1O[C@H](O[C@H]2[C@H](O)[C@@H](O)[C@@H](O[C@H]3[C@H](O)[C@@H](O)C(O)O[C@@H]3CO)O[C@@H]2CO)[C@H](O)[C@@H](O)[C@@H]1N[C@H]1C=C(CO)[C@@H](O)[C@H](O)[C@H]1O` (some centres not stated) [ACARBOSE]: the pIC50 in test [1] and in test [3] was less than 4.00 in each case. Further, the IC50 entry in test [2] is “Not Active”.
